Only a selection was taken, and hits are over-represented in it overall.
Lmaj promast = inhibitors of Leishmania major promastigote growth; actives 9% (n = 200,000); Leishmania major promastigotes, resazurin fluorescence viability; AID 1063; inhibition, % at 10 µM; in the data active means inhibition above about 50%;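 further: promastigotes grown with compound for 44 hours at 28 °C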
MDM2 E3 inh = inhibitors of human Mdm2 E3 ubiquitin ligase. Q00987. cell-based MDM2 ubiquitination luciferase reporter, 2 h; 0 = plate control, 100 = twice control, blank-subtracted. signal enhancement, % at 5 µM. actives 0.11% (n = 210,000). AID 1230;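 active means signal enhancement of 30% or more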;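 further: luminescence tracks abundance of the self-degrading MDM2-luciferase fusion protein; higher signal means inhibition of MDM2 E3 ligase activity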
Target sequence (Q00987 whole entry, looked up, the tested form may be a part): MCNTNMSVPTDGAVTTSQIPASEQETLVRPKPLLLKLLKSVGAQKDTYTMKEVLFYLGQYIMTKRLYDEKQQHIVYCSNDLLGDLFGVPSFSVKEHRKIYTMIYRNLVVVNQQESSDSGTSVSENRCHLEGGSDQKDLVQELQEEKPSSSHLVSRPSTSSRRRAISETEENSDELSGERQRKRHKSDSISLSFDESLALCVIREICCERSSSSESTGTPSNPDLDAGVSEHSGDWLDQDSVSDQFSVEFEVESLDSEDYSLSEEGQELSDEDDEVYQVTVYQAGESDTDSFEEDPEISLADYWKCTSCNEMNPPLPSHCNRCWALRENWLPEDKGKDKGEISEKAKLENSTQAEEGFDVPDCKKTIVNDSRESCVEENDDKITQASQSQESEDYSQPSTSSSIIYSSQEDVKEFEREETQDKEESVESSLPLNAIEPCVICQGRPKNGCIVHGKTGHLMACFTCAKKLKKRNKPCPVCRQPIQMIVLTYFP
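system = mammalian cells stably expressing self-ubiquitinating, self-degrading MDM2 E3–luciferase fusion | quantity = 2000 cells per well seeded | incubation = 4 h cell settling then 2 h compound exposure, 37 °C | signal = SteadyLite luminescence, 15 min reagent step | benchmarks = plate control and blank wells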
S1P4 agonist = human S1P4 receptor agonism. S1P4-expressing cell line, agonist reporter assay. actives 0.35% (n = 220,000). activation, % at 4.98 µM. O95977; in the data active means activation above about 11%
S1P3 antag = antagonists of human S1P3 receptor; Q99500; CHO S1P3 NFAT-BLA reporter, FRET fluorescence, antagonist mode; actives 0.27% (n = 170,000); inhibition, % at 4.98 µM;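 active means inhibition above the plate cutoff, the mean inhibition of test wells on that plate plus 3 SD, cut at about 28% in these data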;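 further: cells challenged with S1P at its EC80 of 0.8 µM; blue over green emission ratio from cleaved BLA substrate after 4 h stimulation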
S1P4 antagonist = human S1P4 receptor antagonism; S1P4-expressing cells, antagonist mode, reporter read-out; inhibition, % at 4.98 µM; actives 0.26% (n = 220,000); AID 1510; in the data active means inhibition above about 29%
Of the large screens only hits and unclear results are named; the others gave an inactive call.

COc1ccc(-c2ccc(/C=N/NC(=O)c3cccnc3)o2)c([N+](=O)[O-])c1	Lmaj promast 75
N#C/C(=C\c1ccc(OCC(N)=O)cc1)c1ccccc1	Lmaj promast 58
COc1cc(C)nc(NS(=O)(=O)c2ccc(C)cc2)n1	none
COc1cc(CNCCCO)ccc1OCC(=O)NC(C)(C)C	none
O=S(=O)(c1ccc(NC(=S)N/N=C/c2ccc(Oc3ccccc3)cc2)cc1)N1CCOCC1	none
O=C(N/N=C\c1ccc(-c2ccc([N+](=O)[O-])cc2)o1)C1COc2ccccc2O1 (stereo not given)	Lmaj promast 96
CCOC(=O)C1CCN(Cc2ccc(Cl)c(Cl)c2)CC1	Lmaj promast 88 (no result: S1P3 antag)
O=C(CN1CCCCCC1)N/N=C/c1ccc(Cl)c(Cl)c1	Lmaj promast 87.9
N#C/C(=C\c1ccncc1)c1nc2ccccc2o1	none (no result: Lmaj promast)
CC1(C(=O)NCC2CCCO2)Oc2cccnc2NC1=O (stereo not given)	none
O=C(c1ccc(Oc2ccc(C(F)(F)F)cc2[N+](=O)[O-])cc1)N1CCOCC1	Lmaj promast 55
CNc1ccc(/C=C2\COc3ccccc3C2=O)cc1[N+](=O)[O-]	none (no result: S1P3 antag)
CCOC(=O)c1c(NC(=O)COc2cccc3c2CCN(CC)C3=O)sc2c1CCC2	Lmaj promast 59
COc1ccc(-c2csc(N(CCCN(C)C)C(=O)c3cccs3)n2)cc1	Lmaj promast 92
CCCN(CCC)c1nc2ccccc2nc1C(C#N)C(=O)OC(C)COC (stereo not given)	Lmaj promast 66 (no result: S1P3 antag)
CCCOc1ccc(C(=O)NNC(=S)NC(=O)CC)cc1	Lmaj promast 95.0 (no result: S1P3 antag)
CS(=O)(=O)c1ccc(Cl)c(NC(=O)CSc2nc3ccccc3c(=O)n2CCCN2CCOCC2)c1	Lmaj promast 85.3
Cc1nn(-c2nc3ccccc3[nH]2)c(=O)c2ccccc12	none
O=C1CN(C(=O)CN2CCCC2)C(c2ccccc2)c2cc(Br)ccc2N1 (stereo not given)	Lmaj promast 64
CN(C)c1ccc(CNC23CC4CC(CC(C4)C2)C3)cc1	Lmaj promast 87 (no result: MDM2 E3 inh, S1P3 antag)
CC(C)(C)OC(=O)CN1C(=O)C(Sc2n[nH]c(-c3ccccc3)n2)CCc2ccccc21 (stereo not given)	none (no result: S1P3 antag)
C=C1CCN([C@@H](C)C(=O)NCc2ccc(OC)cc2)S(=O)(=O)c2ccccc21	none (no result: Lmaj promast, S1P4 agonist, S1P3 antag, S1P4 antagonist)
O=C(O)C1=C[C@H](c2coc3ccccc3c2=O)C[C@H](OCc2ccc(CO)cc2)O1	none (no result: MDM2 E3 inh)
CCOc1cc(NC(=O)c2cnccn2)c(OCC)cc1NC(=O)c1cccc(F)c1	none
CC(C)NCCCCOc1cccc(Br)c1	Lmaj promast 99
CC1=C(C#N)c2nc(N)c(C#N)c(C)c2/C1=C\c1ccc(C)cc1	Lmaj promast 100.2 (no result: S1P3 antag)
Nc1c(Cl)ncnc1N/N=C/c1ccc2ccccc2n1	Lmaj promast 100, MDM2 E3 inh 41
CN(/N=C\c1ccc(O)c(O)c1)c1nc(-c2ccccc2)cc(-c2ccccc2)n1	Lmaj promast 100.3
CCNC(=O)/C(=C\c1ccccc1)NC(=O)/C=C/c1ccccc1	Lmaj promast 84.8
N=C1/C(=C/c2cccn2Cc2ccc(Cl)cc2)C(=O)N=C2SC=CN12	none (no result: MDM2 E3 inh)
COc1cc(S(=O)(=O)NCCCN2CCOCC2)ccc1Cl	Lmaj promast 93 (no result: S1P3 antag)
Cc1ccccc1Cn1cc(NC(=O)CCCn2nc([N+](=O)[O-])cc2C)cn1	none
COc1ccc(-c2[nH]ncc2CN(CCO)CC23CC4CC(CC(C4)C2)C3)c(OC)c1	none
CSc1ccccc1NC(=O)C1CC(c2ccccc2O)=NO1 (stereo not given)	S1P3 antag 82.2
CCn1nc(C)c([N+](=O)[O-])c1C(=O)NNC(=O)c1ccccc1Cl	none (no result: Lmaj promast)
CCOC(=O)n1c(=O)n(Cc2c(Cl)cccc2Cl)c2ccccc21	none (no result: S1P3 antag)
COc1ccccc1N(C)S(=O)(=O)c1ccc(Cl)c(C(=O)OCc2c(C)noc2C)c1	Lmaj promast 53
C/C(=N\NC(=O)C(N)=O)c1cccc([N+](=O)[O-])c1	none
O=C(c1ccccc1NS(=O)(=O)c1ccc(F)cc1)N1CCc2ccccc21	none
O=C(Nc1ccc(CN2CCOCC2)cc1)c1ccc(-c2ccc(Br)cc2)o1	Lmaj promast 83.1
CCN1/C(=C\c2ccc3cc(C)ccc3[n+]2CC)Sc2cc(C)c(C)cc21	Lmaj promast 100.4
COc1ccc(C(=O)N(c2ccc(OC)cc2)S(=O)(=O)c2cccs2)cc1	Lmaj promast 77
O=S(=O)(c1ccc(Br)cc1)c1cnc2ccccc2n1	Lmaj promast 84
Cc1ccc(OCC(=O)N/N=C\c2ccncc2)c(C)c1	none
Cc1cc(S(=O)(=O)NCCCN2CCOCC2)ccc1F	Lmaj promast 91
CC(C)(C)NC(=O)COc1ccc(CNCc2cccnc2)cc1	Lmaj promast 89
COc1ccc(Cn2c(SCc3ccc(C)cc3)nc3cc(OC)c(OC)cc3c2=N)cc1Cl	Lmaj promast 100 (no result: S1P3 antag)
CO/N=C/c1ccc(OC)c(Oc2nc(OC)cc(OC)n2)c1	none
Cc1ccc2c(c1)[C@@H]1CN(C)CC[C@@H]1N2S(=O)(=O)c1ccc(F)cc1	Lmaj promast 88.0 (no result: S1P3 antag)
CC1=NN(c2ccc(C)c(C)c2)C(=O)/C1=C\C=C\c1ccc([N+](=O)[O-])o1	Lmaj promast 98
Cc1cc(C)c(S(=O)(=O)c2ccc(Cl)cc2C)c(Cl)n1	Lmaj promast 100
O=C(NC1CCCCC1)N(C1=NCCCCC1)c1ccc(Br)cc1	none
CCN(CC)S(=O)(=O)c1ccc(NN=C2CCN(C(C)C)CC2)c([N+](=O)[O-])c1	none (no result: Lmaj promast)
O=C(CSc1nc2ccccc2c(=O)n1-c1ccc(F)cc1F)c1c[nH]c2ccccc12	none
Cc1ccccc1NC(=S)NCc1ccco1	none
CCCS(=O)(=O)N1CCN(CC2CC3C=CC2C3)CC1 (stereo not given)	Lmaj promast 88
CCN1CCN(C(=S)Nc2cccc(Cl)c2)CC1	none
COc1c(Cl)cc(Cl)cc1/C=C/C(=O)c1ccc(NC(=O)c2cccs2)cc1	Lmaj promast 100
O=C(COC(=O)c1cc(=O)[nH]c(=O)[nH]1)Nc1cccc(S(=O)(=O)N2CCCCC2)c1	none
CCN1C(=O)C2(C(C(=O)c3cc4ccccc4o3)=C(O)C(=O)N2CCCN(C)C)c2ccccc21 (stereo not given)	none (no result: Lmaj promast)
CCCCCOc1ccc(CSC(=N)N)cc1[N+](=O)[O-]	Lmaj promast 100.4 (no result: S1P3 antag)
Cc1ccc(S(=O)(=O)n2[nH]c(=O)cc2N)cc1	none (no result: MDM2 E3 inh)
CCN1CCN(C(=S)c2ccc(Cl)c(Cl)c2)CC1	Lmaj promast 90 (no result: S1P3 antag)
Cc1ccc2c(N)c(C(=O)N(c3ccccc3)c3ccccc3)sc2n1	none (no result: S1P3 antag)
CCOC(=O)C/C(C)=N\Nc1nc(-c2ccccc2)cs1	none
